Source: PubChem BioAssay (several laboratories)
Sampled rows, rich in hits. Any-hit rate of the full collection: about 3.1%.
ADAM17 inh – ADAM17 inhibitors, primary screen, biochemical, QFRET. Disintegrin and metalloproteinase domain-containing protein 17 (Homo sapiens), P78536. recombinant ADAM17, EDANS/DABCYL FRET peptide cleavage. inhibition, % at 6.95 µM. actives 0.83% (n = 370,000);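 active means inhibition above the mean of compounds lying between control limits plus 3 SD, set per campaign, cut at about 8.5% in these data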
ADAM10 inh – human ADAM10 inhibitors, primary screen, biochemical, QFRET, HTS | Disintegrin and metalloproteinase domain-containing protein 10 (Homo sapiens), O14672 | recombinant ADAM10, EDANS/DABCYL FRET peptide cleavage, 3 h | inhibition, % at 7 µM | actives 0.62% (n = 370,000) | AID 720582, 2013;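 active means inhibition above a per-campaign cutoff equal to the mean of compounds falling between control-based bounds plus 3 SD, cut at about 20% in these data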
Target sequence (O14672 214-748 limits assumed): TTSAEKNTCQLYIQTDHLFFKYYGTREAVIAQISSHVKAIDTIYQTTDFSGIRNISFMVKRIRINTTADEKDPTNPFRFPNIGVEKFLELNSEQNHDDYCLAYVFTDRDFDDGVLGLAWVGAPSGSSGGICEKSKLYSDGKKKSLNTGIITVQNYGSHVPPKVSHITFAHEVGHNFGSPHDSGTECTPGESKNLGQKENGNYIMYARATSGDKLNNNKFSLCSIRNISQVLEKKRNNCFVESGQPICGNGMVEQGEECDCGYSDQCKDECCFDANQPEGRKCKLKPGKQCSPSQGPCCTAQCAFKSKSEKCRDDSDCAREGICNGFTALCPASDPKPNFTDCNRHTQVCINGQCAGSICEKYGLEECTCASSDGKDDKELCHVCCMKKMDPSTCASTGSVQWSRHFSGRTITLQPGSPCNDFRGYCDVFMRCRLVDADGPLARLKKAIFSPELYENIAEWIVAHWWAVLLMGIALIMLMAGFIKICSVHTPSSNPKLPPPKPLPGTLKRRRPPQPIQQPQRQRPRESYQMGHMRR
V-ATPase pH – regulators of yeast V-ATPase proton pumping, primary screen, pHLuorin cytosolic pH fluorescence. S. cerevisiae. response, % at 10 µM. actives 0.37% (n = 350,000). AID 504577, 2011; in the data active means response mostly above about 7.3%, no sharp cut-off; inactive means mostly below about 5.4%; further: actives read high
aDG glyco up – activators of alpha-DG glycosylation, primary screen, uHTS, Pro5-aDG cells, AlphaScreen; alpha-DG glycosylation AlphaScreen (IIH6); 0% Pro5, 100% B10-LARGE cell signal; activation, % at 10 µM; actives 0.22% (n = 360,000);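 active means activation of at least 8% versus controls, or a plate z-score of at least 8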;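 further: Pro5 are CHO cells carrying HIG-tagged alpha-DG that lacks glycosylation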
Hep lipid drop – inhibitors of hepatocyte lipid droplet formation, primary screen, imaging, high-throughput imaging, BODIPY stain; inhibition, % at 6.5 µM; actives 0.4% (n = 240,000); AML12 mouse hepatocytes, oleate lipid droplets;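 active means lipid droplet intensity inhibited by at least 50%, with more than 500 cells counted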
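Assay system: AML12 hepatocytes (mouse); Probe or stimulus: oleic acid at 100 µM to induce lipid droplet formation; Dosing: compound at 6.5 µM only; Schedule: compound with oleate, overnight; Detection: fluorescence imaging, 20x objective, two fields per well; Measure: % inhibition of lipid droplet signal.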
MPTP inh – mitochondrial permeability transition pore inhibitors, primary screen, biochemical, isolated mouse mitochondria, absorbance | actives 1.4% (n = 360,000) | Ca2+ swelling absorbance, 30 min | AID 602449, 2012 | inhibition, % at 10 µM;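 active means inhibition of 50% or more, scaled per plate between neutral and stimulator controls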
ADAM10 confirm – human ADAM10 inhibitors, confirmation, biochemical, QFRET, triplicate; actives 1% (n = 2,100); ADAM10 QFRET peptide cleavage, EDANS fluorescence; AID 743208, 2013; inhibition, % at 6.95 µM; shares compounds with ADAM10 inh;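 active means inhibition above about 20% chosen separately for each screening run, limit read from the data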
ADAM17 ctr – ADAM17 inhibitors, counter-screen for ADAM10 exosite inhibitor project, biochemical, QFRET, high throughput. shares compounds with ADAM10 inh. ADAM17 QFRET peptide cleavage, EDANS fluorescence. inhibition, % at 6.95 µM. actives 0.5% (n = 2,100). AID 743214, 2013;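 active means mean triplicate inhibition above the solvent-only control wells' mean plus 3 SD, cut at about 12% in these data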
Each line names hits and unclear results; the compound was inactive in the other large screens (follow-up assays come after a bar, where shown).

OC[C@H]1CC[C@@H]2O[C@H](CCc3ccc(-c4ccc(F)cc4)cc3)[C@H](n3cc(C4CC4)nn3)C[C@@H]2O1	none (no result: V-ATPase pH, aDG glyco up, Hep lipid drop, MPTP inh)
O=C(NC1CCCCC1)[C@H](CSCc1ccccc1)N1Cc2ccccc2C1=O	ADAM10 inh 22 | ADAM10 confirm inactive | ADAM17 ctr inactive
Cc1ccccc1-n1c(Cn2c(=O)sc3ccccc32)nnc1SC(C)C	ADAM10 inh 78 | ADAM10 confirm inactive | ADAM17 ctr inactive
CC(O)(c1cccc(F)c1)c1nc(/C=C/c2ccccc2)cs1 (stereo unspecified)	ADAM10 inh 22 (no result: V-ATPase pH, Hep lipid drop) | ADAM10 confirm inactive | ADAM17 ctr inactive
CCOC(=O)NC(=O)CSc1nc2ccc([N+](=O)[O-])cc2[nH]1	none
COc1cc(OC)c(C2CC(=O)N3CN(c4ccccc4)CSC3=C2C#N)cc1OC (stereo unspecified)	ADAM10 inh 24 (no result: Hep lipid drop) | ADAM10 confirm inactive | ADAM17 ctr inactive
Cc1cc(S(=O)(=O)N(Cc2ccc(C(C)C)cc2)CC2CCCO2)ccc1-n1cnnn1 (stereo unspecified)	ADAM10 inh 24 | ADAM10 confirm inactive | ADAM17 ctr inactive
C=CCN1C(=O)[C@H](CC(=O)NCc2cccc3ccccc23)[C@@]2(C(=O)OCC)CCCC=C12	none (no result: V-ATPase pH, aDG glyco up, Hep lipid drop, MPTP inh)
COC(=O)[C@H](CC(C)C)N(CCc1cn(Cc2ccc(C)cc2)nn1)S(=O)(=O)c1ccccc1Br	none (no result: V-ATPase pH, aDG glyco up, Hep lipid drop, MPTP inh)
O=C1OCCN1C(=O)[C@H]1[C@H](c2ccc([N+](=O)[O-])cc2)C(c2ccccc2)=NN1c1ccccc1	ADAM10 inh 24 (no result: Hep lipid drop) | ADAM10 confirm inactive | ADAM17 ctr inactive
O=C(CSCc1ccc(Cl)cc1)NCCSCc1ccco1	none
O=C(COC(=O)c1ccc(N2CCOCC2)c([N+](=O)[O-])c1)Nc1ccc2c(c1)OCO2	none (no result: V-ATPase pH)
CCOc1ccc(N(CC(=O)Nc2c(C)n(C)n(-c3ccccc3)c2=O)S(=O)(=O)c2cc(OC)ccc2OC)cc1	none (no result: V-ATPase pH, aDG glyco up, Hep lipid drop, MPTP inh)
COCCNC(=S)N(C)[C@H]1C[C@H]2c3[nH]c4c(-c5cccc(C)c5)cccc4c3CCN2C[C@H]1[C@H](C)O	none (no result: V-ATPase pH, aDG glyco up, Hep lipid drop, MPTP inh)
Cc1cccc(C(=O)NN2C(=O)C3C(c4ccccc4)C=CC(c4ccccc4)C3C2=O)c1 (stereo unspecified)	ADAM10 inh 20 (no result: Hep lipid drop) | ADAM10 confirm inactive | ADAM17 ctr inactive
COC(=O)[C@]12C[C@H](CC(=O)NCCC(C)C)C(=O)N(CCc3ccc(OC)c(OC)c3)C1=C[C@H](C1CCCC1)O[C@@H]2C	none (no result: V-ATPase pH, aDG glyco up, Hep lipid drop, MPTP inh)
C=Cc1ccc(C(=O)N(Cc2ccc(F)cc2)C(C(=O)N(C)C2CCCC2)c2ccc(OC)c(OC)c2)cc1 (stereo unspecified)	none (no result: V-ATPase pH, aDG glyco up, Hep lipid drop, MPTP inh)
CCOc1ccccc1NC(=O)CSc1nnc(SCc2ccccc2)s1	none (no result: V-ATPase pH, aDG glyco up, Hep lipid drop, MPTP inh)
C=CCC[C@@H](Cc1ccc(F)cc1)C(=O)OC[C@H](Cc1c[nH]c2ccccc12)NC(=O)[C@H](CC=C)CC(=O)NCCO	ADAM10 inh 22 (no result: Hep lipid drop) | ADAM10 confirm inactive | ADAM17 ctr inactive
COc1ccc(NS(=O)(=O)c2cccc(N3CC(O)=C(c4ccccc4)C3=N)c2)cc1	ADAM10 inh 65 | ADAM10 confirm inactive | ADAM17 ctr inactive
CN1CCN(c2ccc(CNS(=O)(=O)c3ccccc3)cc2)CC1	none
